“And” between values parts separate entries of the source, which are not always exact repeats. Identical values can stand only once.
Each compound was assayed against T1, NS3 (Hepatitis C virus, UniProt A3EZJ3) (assay: Dissociation constant for HCV NS3 protease substrate binding site; protein precipitation at 1:2 compound [100 uM]/protein ratio). Settings: not given; call rule not given here.
Parameters: species or system Hepacivirus hominis
Method in brief: (§1)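 Uniformly 15N-labeled single-chain ns4a–ns3p, 0.2 mM, in 75 mM potassium phosphate pH 6.5, 20 mM DTT, 95/5% H2O/D2O, 0.015% sodium azide. Spectra were recorded with and without compound at several compound concentrations. KD and bound shift were fitted by nonlinear least squares to a single-site binding equation, with total compound and protein concentrations known.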

T1 sequence (A3EZJ3 whole entry): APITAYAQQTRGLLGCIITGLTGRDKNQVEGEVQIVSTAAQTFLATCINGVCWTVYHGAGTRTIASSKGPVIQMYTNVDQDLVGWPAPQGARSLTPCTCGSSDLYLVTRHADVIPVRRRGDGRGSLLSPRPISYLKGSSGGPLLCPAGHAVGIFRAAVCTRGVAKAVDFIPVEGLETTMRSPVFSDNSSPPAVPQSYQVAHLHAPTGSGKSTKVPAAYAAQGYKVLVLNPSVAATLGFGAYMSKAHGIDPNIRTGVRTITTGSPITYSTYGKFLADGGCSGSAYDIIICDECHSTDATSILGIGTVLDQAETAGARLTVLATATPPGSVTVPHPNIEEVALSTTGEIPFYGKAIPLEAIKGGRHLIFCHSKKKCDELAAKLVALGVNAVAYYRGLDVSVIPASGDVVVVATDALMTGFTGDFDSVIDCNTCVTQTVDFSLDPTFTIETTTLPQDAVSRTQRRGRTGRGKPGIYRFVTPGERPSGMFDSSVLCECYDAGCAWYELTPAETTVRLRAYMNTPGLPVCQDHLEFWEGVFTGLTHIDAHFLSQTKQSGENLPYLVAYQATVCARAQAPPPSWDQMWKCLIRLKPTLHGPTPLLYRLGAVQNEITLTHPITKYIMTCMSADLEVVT

Question: How did the Kd turn out when `O=C(O)C(Cc1cc(I)c(O)c(I)c1)c1ccc(-c2ccccc2)cc1` (configuration not stated) was run?
Answer: No Delta CS

Question: Which Kd does the source give for `CC(C)c1ccc(C(Cc2cc(I)c(O)c(I)c2)C(=O)O)cc1` (configuration not stated) here?
Answer: No Delta CS

Question: Which Kd does the source give for `O=C(O)C(Cc1cc(I)c(O)c(I)c1)c1ccc2ccccc2c1` (configuration not stated) here?
Answer: No Delta CS

The compounds below were run against T1, NS3 (assay: Dissociation constant for HCV NS3 protease substrate binding site). Settings: not given.
Parameters: species or system Hepacivirus hominis
Method in brief: as §1

Question: `CC(C)(C)OC(=O)N[C@H](Cc1cc(I)c(O)c(I)c1)C(=O)O` was tested. Which Kd did it give?
Answer: Active

Question: For `CCOC(=O)C(Cc1cc(I)c(O)c(I)c1)c1ccccc1` (configuration not stated), which Kd is on record?
Answer: Not Active

Question: For `Oc1c(I)cc(CCc2ccncc2)cc1I`, which Kd is on record?
Answer: Not Active

Question: How did the Kd turn out when `O=C(c1ccc(Cl)cc1)c1cccc(Cl)c1C(=O)O` was run?
Answer: Insoluble

Question: For `CC(=O)N[C@H](Cc1cc(I)c(O)c(I)c1)C(=O)O`, which Kd is on record?
Answer: Active

Question: With `CC(C)(C)OC(=O)N[C@@H](Cc1cc(I)c(O)c(I)c1)C(=O)O` as the compound, how does the Kd read?
Answer: Active

Question: With `COc1ccc(C(=O)c2cc(OC)ccc2C(=O)O)cc1` as the compound, how does the Kd read?
Answer: Insoluble

Same assay, conditions: read-out: Kd

Question: Which Kd does the source give for `O=C(O)c1cc2cc(Br)ccc2[nH]1` here?
Answer: 200 µM

Question: How did the Kd turn out when `O=C(O)c1cc2ccc(Cl)cc2[nH]1` was run?
Answer: 400 µM

Question: For `Cc1ccc2[nH]c(C(=O)O)cc2c1`, which Kd is on record?
Answer: 1200 µM

Question: With `COc1ccc2[nH]c(C(=O)O)cc2c1` as the compound, how does the Kd read?
Answer: 4000 µM

Question: `COc1ccc(C(=O)c2ccc[nH]2)cc1` was tested. Which Kd did it give?
Answer: > 20 µM

Question: Which Kd does the source give for `COc1ccc(NC(=O)c2ccccc2C(=O)O)cc1` here?
Answer: 22000 µM

Question: `COC(=O)[C@H](N)Cc1cc(I)c(O)c(I)c1` was tested. Which Kd did it give?
Answer: > 2500 µM

Question: `O=C(O)c1ccccc1Oc1ccc(Cl)cc1` was tested. Which Kd did it give?
Answer: 7000 µM

Question: For `Nc1ccc(CC(C(=O)O)c2ccccc2)cc1` (configuration not stated), which Kd is on record?
Answer: > 8000 µM

Question: Which Kd does the source give for `Cc1ccc(N)cc1NC(=O)c1ccc(N)cc1` here?
Answer: 100000 µM

Question: `COC(=O)c1cccc(C(=O)c2ccc(Cl)cc2)c1C(=O)O` was tested. Which Kd did it give?
Answer: > 10000 µM

Question: How did the Kd turn out when `O=C(O)COc1c(I)cc(CC(C(=O)O)c2ccccc2)cc1I` (configuration not stated) was run?
Answer: > 8000 µM

Question: How did the Kd turn out when `O=C(O)c1cc2ccccc2s1` was run?
Answer: 1700 µM

Question: For `O=C(O)c1cc2c(Cl)cccc2[nH]1`, which Kd is on record?
Answer: 800 µM

Question: `Nc1ccc(C(=O)c2ccccc2)cc1` was tested. Which Kd did it give?
Answer: > 30 µM and ~20 µM

Question: For `CC(=O)c1ccc(OCCC(=O)O)cc1`, which Kd is on record?
Answer: > 20000 µM

Question: For `CON(C)C(=O)Nc1ccc(O)c(C(F)(F)F)c1`, which Kd is on record?
Answer: 8000 µM

Question: With `COc1ccc(NC(=O)C(C)(C)C)cc1` as the compound, how does the Kd read?
Answer: > 100 µM

Question: `O=C(O)c1ccccc1C(=O)c1ccc(C(F)(F)F)cc1` was tested. Which Kd did it give?
Answer: 4000 µM

Question: Which Kd does the source give for `Nc1ccc(C(=O)c2cccnc2N)cc1` here?
Answer: 70000 µM

Question: How did the Kd turn out when `Cn1c(C(=O)O)cc2ccccc21` was run?
Answer: 8100 µM

Question: With `O=C(O)c1cc2cc(Cl)ccc2o1` as the compound, how does the Kd read?
Answer: 2200 µM

Question: For `O=C(/C=N/O)Nc1ccc(C(=O)O)cc1`, which Kd is on record?
Answer: > 250 µM

Question: For `O=C(O)c1cc2cccc(Cl)c2[nH]1`, which Kd is on record?
Answer: 1400 µM

Question: `O=C(CCCl)Nc1ccc(O)cc1` was tested. Which Kd did it give?
Answer: 55000 µM

Question: How did the Kd turn out when `Nc1ccc(C(=O)Nc2ccc(Cl)c(N)c2)cc1` was run?
Answer: 20000 µM

Question: `O=C(O)CCCc1cc(I)c(O)c(I)c1` was tested. Which Kd did it give?
Answer: 140 µM

Question: How did the Kd turn out when `COc1ccc(N)cc1NC(=O)c1ccc(N)cc1` was run?
Answer: > 20000 µM

Question: `O=C(O)C(Cc1cc(Br)c(O)c(Br)c1)c1ccccc1` (configuration not stated) was tested. Which Kd did it give?
Answer: > 8000 µM

Question: How did the Kd turn out when `O=C(O)Cc1ccccc1C(=O)c1ccc(Cl)cc1` was run?
Answer: 4000 µM

Question: With `Nc1ccc(C(=O)c2ccc(N)cc2)cc1` as the compound, how does the Kd read?
Answer: > 20000 µM

Question: Which Kd does the source give for `CN(C)C(=O)c1cccc(C(=O)c2ccc(Cl)cc2)c1C(=O)O` here?
Answer: > 10000 µM

Question: With `O=C(O)c1ccccc1C(=O)c1ccc(Cl)cc1` as the compound, how does the Kd read?
Answer: ~3 µM

Question: `O=C(O)c1ccc(O)cc1C(=O)c1ccc(O)cc1` was tested. Which Kd did it give?
Answer: > 10000 µM

Question: With `COc1ccc(NC(=O)C(C)C)cc1` as the compound, how does the Kd read?
Answer: 70000 µM

Question: Which Kd does the source give for `O=C(O)c1ccccc1C(=O)c1ccc(F)cc1` here?
Answer: ~4000 µM

Question: With `O=C(O)CC(c1ccccc1)c1cc(I)c(O)c(I)c1` (configuration not stated) as the compound, how does the Kd read?
Answer: 40 µM

Question: For `O=C(O)C(Cc1ccc(O)cc1)c1ccccc1` (configuration not stated), which Kd is on record?
Answer: > 8000 µM

Question: With `Nc1cc(O)nc(-c2cc(I)c(O)c(I)c2)n1` as the compound, how does the Kd read?
Answer: ~230 µM

Question: `COc1ccc(C(=O)C2CC2)cc1` was tested. Which Kd did it give?
Answer: > 20000 µM

Question: With `COc1ccc(NC(=O)CCC(=O)O)cc1` as the compound, how does the Kd read?
Answer: > 110000 µM

Question: With `CN(C)C(=O)Nc1ccc(O)c(C(F)(F)F)c1` as the compound, how does the Kd read?
Answer: 12000 µM

Question: For `O=C(O)CCCc1ccc(C(=O)c2ccccc2C(=O)O)cc1`, which Kd is on record?
Answer: 40000 µM

Question: With `O=C(O)CCc1cc(I)c(O)c(I)c1` as the compound, how does the Kd read?
Answer: 90 µM

Question: How did the Kd turn out when `COc1ccc(C(=O)c2ccccc2C(=O)O)cc1` was run?
Answer: 1000 µM

Question: With `CC(C)C(=O)Nc1ccc(O)cc1` as the compound, how does the Kd read?
Answer: 17000 µM

Question: `Cc1ccc(C(=O)c2ccccc2C(=O)O)cc1` was tested. Which Kd did it give?
Answer: 1600 µM

Question: How did the Kd turn out when `CC1(C(=O)Nc2ccc(O)cc2)CC1` was run?
Answer: 8400 µM

Question: How did the Kd turn out when `CC(C)C(=O)Nc1ccc(O)c(C(F)(F)F)c1` was run?
Answer: 8000 µM

Question: With `O=C(O)C(Cc1cc([N+](=O)[O-])c(O)c([N+](=O)[O-])c1)c1ccccc1` (configuration not stated) as the compound, how does the Kd read?
Answer: > 8000 µM

Question: With `O=C(O)c1cc(I)c(O)c(I)c1` as the compound, how does the Kd read?
Answer: 420 µM

Question: Which Kd does the source give for `O=C(O)c1cc2cccc(Br)c2[nH]1` here?
Answer: 1000 µM

Question: With `O=C(O)c1ccccc1Cc1ccc(O)cc1` as the compound, how does the Kd read?
Answer: > 7000 µM

Question: For `COc1ccc(NC(=O)C2(C)CC2)cc1`, which Kd is on record?
Answer: > 60000 µM

Question: For `COc1ccc2sc(C(=O)O)cc2c1`, which Kd is on record?
Answer: 8000 µM

Question: With `COc1ccc(CC(C(=O)O)c2ccccc2)cc1` (configuration not stated) as the compound, how does the Kd read?
Answer: > 8000 µM

Question: For `O=C(O)c1ccccc1C(=O)c1cccc(Cl)c1`, which Kd is on record?
Answer: > 10000 µM

Question: With `Cc1ccc(NC(=O)c2ccc(N)cc2)c(N)c1` as the compound, how does the Kd read?
Answer: > 20000 µM

Question: `O=C(O)c1cc2ccccc2o1` was tested. Which Kd did it give?
Answer: 6400 µM

Question: For `O=C(O)C(F)(F)C(F)(F)C(=O)O`, which Kd is on record?
Answer: ~5.2 µM

Question: Which Kd does the source give for `COc1c(I)cc(CC(C(=O)O)c2ccccc2)cc1I` (configuration not stated) here?
Answer: > 1600 µM

Question: Which Kd does the source give for `c1ccc2c(c1)NC1SCCCN21` (configuration not stated) here?
Answer: ~1.9 µM

Question: Which Kd does the source give for `O=C(O)c1ccccc1C(=O)c1ccc(O)cc1` here?
Answer: 1600 µM

Question: How did the Kd turn out when `CC(=O)c1ccc(OCC(=O)O)cc1` was run?
Answer: > 20000 µM

Question: How did the Kd turn out when `Cc1ccc(C(=O)O)c(C(=O)c2ccc(O)cc2)c1` was run?
Answer: > 5000 µM

Question: `O=C(O)c1cc(Br)ccc1C(=O)c1ccc(O)cc1` was tested. Which Kd did it give?
Answer: > 600 µM

Question: Which Kd does the source give for `CC1(C(=O)Nc2ccc(O)c(C(F)(F)F)c2)CC1` here?
Answer: 690 µM

Question: With `CNC(=O)Nc1ccc(C(=O)O)cc1` as the compound, how does the Kd read?
Answer: > 210000 µM

Question: How did the Kd turn out when `O=C(O)c1ccccc1Cc1ccc(Cl)cc1` was run?
Answer: > 7000 µM

Question: How did the Kd turn out when `O=C(O)c1ccccc1Oc1ccc(F)cc1` was run?
Answer: 7000 µM

Question: `O=C(O)c1cc2cc(Cl)ccc2[nH]1` [5-CHLOROINDOLE-2-CARBOXYLIC ACID] was tested. Which Kd did it give?
Answer: 300 µM

Question: How did the Kd turn out when `O=C(O)c1cc2cc(F)ccc2[nH]1` [5-FLUOROINDOLE-2-CARBOXYLIC ACID] was run?
Answer: 2.9 µM

Question: `Nc1ccc(C(=O)O)cc1` [AMINOBENZOIC ACID] was tested. Which Kd did it give?
Answer: > 40000 µM

Question: How did the Kd turn out when `O=C(O)c1cc2ccccc2[nH]1` [INDOLE-2-CARBOXYLIC ACID] was run?
Answer: 12000 µM

Question: Which Kd does the source give for `O=C(O)C(Cc1cc(I)c(O)c(I)c1)c1ccccc1` (configuration not stated) [IODOALPHIONIC ACID] here?
Answer: 110 µM

Question: For `CCC(=O)Nc1ccc(O)cc1` [PARAPROPAMOL], which Kd is on record?
Answer: 34000 µM

Each compound was assayed against T1, NS3 (assay: Inhibition constant for HCV NS3 protease substrate binding site). Settings: not given.
Parameters: species or system Hepacivirus hominis

Question: Which Ki does the source give for `CC(C)(C)OC(=O)c1ccccc1C(=O)c1ccc(OCCCOC(=O)N[C@@H](Cc2cc(I)c(O)c(I)c2)C(=O)OC(C)(C)C)cc1` here?
Answer: 1 µM

Question: For `CC(C)(C)OC(=O)N[C@H](Cc1cc(I)c(O)c(I)c1)C(=O)O`, which Ki is on record?
Answer: 260 µM

Question: How did the Ki turn out when `Cc1ccc(S(=O)(=O)NNC(=S)c2ccccc2)cc1` was run?
Answer: 650 µM

Question: Which Ki does the source give for `O=C(O)CCCc1cc(I)c(O)c(I)c1` here?
Answer: 180 µM

Question: With `O=C(O)CC(c1ccccc1)c1cc(I)c(O)c(I)c1` (configuration not stated) as the compound, how does the Ki read?
Answer: 100 µM

Question: For `O=C(N[C@@H](Cc1cc(I)c(O)c(I)c1)C(=O)O)OCCCOc1ccc(C(=O)c2ccccc2C(=O)O)cc1`, which Ki is on record?
Answer: 0.8 µM

Question: `O=C(O)CCc1cc(I)c(O)c(I)c1` was tested. Which Ki did it give?
Answer: 80 µM

Question: For `O=C(O)c1cc(I)c(O)c(I)c1`, which Ki is on record?
Answer: 600 µM

Question: With `CC(=O)N[C@H](Cc1cc(I)c(O)c(I)c1)C(=O)O` as the compound, how does the Ki read?
Answer: 210 µM

Question: Which Ki does the source give for `CC(C)(C)OC(=O)N[C@@H](Cc1cc(I)c(O)c(I)c1)C(=O)O` here?
Answer: 310 µM

Question: `O=C(O)C(Cc1cc(I)c(O)c(I)c1)c1ccccc1` (configuration not stated) [IODOALPHIONIC ACID] was tested. Which Ki did it give?
Answer: 140 µM
